Experimental data: ChEMBL document CHEMBL4706565, “Anti-glioma effects of 2-aminothiophene-3-carboxamide derivatives, ANO1 channel blockers” (Eur J Med Chem, 2020)
pIC50: −log10 of the molar value. Calls of active or inactive are those of the source. The rule behind the calls is not given here.

What was measured:
U-251 [1] = experiment: Inhibition of cell migration in human U251 cells at 5 uM incubated for 18 hrs by wound healing assay; assay type: functional, cell-based
In short: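 U251 monolayer, 2.0×10^5 cells/well, plated overnight, then scratched and washed with PBS. Incubated 18 h in complete medium with compound (1, 5 or 10 μM). Wound area imaged before and after incubation; migration ratio taken from migrated area. One-way ANOVA.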

[2] = target: T1, Anoctamin-1 (Mus musculus) (UniProt Q8BHY3); experiment: Inhibition of GFP-fused mouse ANO1 channel expressed in HEK293A cells assessed as inhibition of current amplitude at 10 uM at membrane potential of +80 mV by patch clamp electrophysiology assay; assay type: cell-based; conditions: HEK293-A
T1 sequence (whole entry): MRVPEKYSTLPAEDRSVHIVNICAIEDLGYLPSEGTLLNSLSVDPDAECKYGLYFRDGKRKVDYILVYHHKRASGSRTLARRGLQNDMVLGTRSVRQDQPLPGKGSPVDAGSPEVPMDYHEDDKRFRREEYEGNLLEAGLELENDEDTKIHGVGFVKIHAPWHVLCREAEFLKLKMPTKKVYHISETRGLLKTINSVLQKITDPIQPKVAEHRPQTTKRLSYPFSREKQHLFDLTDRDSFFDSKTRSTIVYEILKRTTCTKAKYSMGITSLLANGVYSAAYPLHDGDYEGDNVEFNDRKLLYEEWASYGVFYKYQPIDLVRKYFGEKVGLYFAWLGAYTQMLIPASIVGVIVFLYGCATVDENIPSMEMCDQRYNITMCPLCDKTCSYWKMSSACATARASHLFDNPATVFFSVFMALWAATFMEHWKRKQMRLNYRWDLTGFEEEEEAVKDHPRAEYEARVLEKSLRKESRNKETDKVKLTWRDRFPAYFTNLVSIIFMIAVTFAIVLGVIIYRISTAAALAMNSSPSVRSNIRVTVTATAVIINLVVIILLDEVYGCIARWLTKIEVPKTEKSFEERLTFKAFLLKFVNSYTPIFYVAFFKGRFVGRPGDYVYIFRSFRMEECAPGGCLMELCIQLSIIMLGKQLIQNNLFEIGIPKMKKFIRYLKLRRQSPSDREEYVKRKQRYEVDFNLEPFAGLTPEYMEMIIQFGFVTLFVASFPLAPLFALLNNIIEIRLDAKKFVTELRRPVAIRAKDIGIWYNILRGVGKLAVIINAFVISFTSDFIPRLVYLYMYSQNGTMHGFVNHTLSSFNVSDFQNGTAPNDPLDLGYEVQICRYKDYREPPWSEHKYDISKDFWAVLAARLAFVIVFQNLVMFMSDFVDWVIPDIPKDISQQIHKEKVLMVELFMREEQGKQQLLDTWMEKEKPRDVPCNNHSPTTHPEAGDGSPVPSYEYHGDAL
In short: (§1)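 Whole-cell recording at room temperature in HEK293A cells transfected with GFP-mANO1, GFP-mANO2 or GFP-mTTYH1. 1 s ramps from +80 to -80 mV, holding potential -10 mV. For ANO1/ANO2: pipette CsCl 146 mM with Ca-EGTA-NMDG, pH 7.3; bath NaCl-based, pH 7.3. For TTYH1: Tris-aspartate pipette (pH 7.2) and Tris-HCl bath (pH 7.4), with […] and BaCl2 added to block K+ channels, and hypotonic (220 mOsm/kg) bath. Washout recordings assessed reversibility.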

[3] = target: T1, Anoctamin-1 (Mus musculus); experiment: (§2) Inhibition of GFP-fused mouse ANO1 channel expressed in HEK293A cells assessed as inhibition of ATP-induced channel current amplitude at membrane potential of +80 mV by patch clamp electrophysiology assay; assay type: cell-based; conditions: HEK293-A; in short: as §1
Anoctamin-1 = target: T2, Anoctamin-1 (Mus musculus, UniProt Q8BHY3); experiment: as §2; assay type: cell-based, HEK293-A; in short: as §1
T2 sequence (Q8BHY3 whole entry): T1 sequence (whole entry)

U138-MG = experiment: Antiproliferative activity against human U138 cells overexpressing ANO1 assessed as reduction in cell viability measured after 72 hrs by Celltiter-glo assay; assay type: functional
In short: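 5.0×10^3 cells/well seeded, overnight, then compounds added as 1:4 serial dilutions in DMSO; viability read after 72 h with CellTiter-Glo luminescence. GI50 from fitted dose-response curves; triplicate wells, SD from three independent experiments. DMEM for U251 and U138, MEM for U87MG, both with 10% FBS and pen/strep, 37 °C, 5% CO2.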

[4] = Antiproliferative activity against mouse primary astrocytes assessed as reduction in cell viability measured after 72 hrs by Celltiter-Glo luminescent assay; assay type: cell-based, Astrocyte
In short: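 Primary astrocytes isolated from adult mouse brain by a previously reported method. 5.0×10^3 cells/well, compound as 1:4 serial DMSO dilutions, CellTiter-Glo viability at 72 h.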

U-251 [5] = experiment: Inhibition of colony formation in human U251 cells at 10 uM incubated for 14 days by crystal violet dye based assay; assay type: functional; conditions: U-251, 336 h, time 14 day
In short: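 Colonies stained 24 h with crystal violet in methanol/formaldehyde/PBS, washed, extracted with 10% acetic acid and read at A570 nm. Compared against DMSO control.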

| SMILES | inhibition (U-251 [1]) | inhibition [2] | inhibition [3] | pIC50 (Anoctamin-1) | GI50 (U138-MG) | GI50 at 72 h [4] | inhibition at 10 µM (U-251 [5]) |
| --- | --- | --- | --- | --- | --- | --- | --- |
| NC(=O)c1c(NC(=S)NC(=O)c2ccc(Cl)cc2)sc2c1CCC2 | Active | 57.6% | Dose-dependent effect | 5.76 | 13.2 µM | 45.1 µM | 96.4% |
| CC(C)(C)C(=O)Nc1sc2c(c1C(N)=O)CCC(C(C)(C)C)C2 (centres undefined) | Active | 50.6% | Dose-dependent effect | 5.59 | 22.2 µM | 94.8 µM | 96.6% |
